MrgX1 antagonist: antagonists of human MrgX1 receptor | B-score at 10 µM | Q96LB2 | AID 588676 | MRGX1-HEK293 calcium flux, Fluo-4, BAM8-22 antagonism; hits give low values | actives 1.3% (n = 310,000);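 active = calcium-response B-score plate-corrected more than 3 library SD below zero, starting fluorescence within 5 deviations, no agonist response on first addition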;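 note: peak minus trough fluorescence over baseline after final BAM8-22 challenge near maximal dose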
Target sequence (Q96LB2 whole entry, looked up): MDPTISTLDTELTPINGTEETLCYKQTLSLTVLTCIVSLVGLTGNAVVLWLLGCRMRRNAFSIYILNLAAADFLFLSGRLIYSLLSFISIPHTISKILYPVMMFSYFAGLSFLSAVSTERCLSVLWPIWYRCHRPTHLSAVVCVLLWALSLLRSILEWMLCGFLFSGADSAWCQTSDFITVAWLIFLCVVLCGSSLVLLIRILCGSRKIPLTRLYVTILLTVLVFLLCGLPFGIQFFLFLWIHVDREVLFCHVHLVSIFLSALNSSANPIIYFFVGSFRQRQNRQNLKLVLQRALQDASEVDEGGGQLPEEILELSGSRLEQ
MrgX1 allo act: human MrgX1 positive allosteric modulation, primary screen | B-score at 10 µM | MrgX1-HEK293, Fluo-4 calcium flux, FDSS; hits give high values | Q96LB2 | actives 0.63% (n = 310,000);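 active = plate-corrected calcium response at least 3 library SD above typical, normal starting fluorescence, not activating the receptor alone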;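 note: compound read alongside a low EC10 to EC30 dose of BAM8-22 agonist; peak minus trough fluorescence over baseline measured at the second addition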
RGS4 pot: RGS4 potentiation or activation. HEK293 M3R/inducible RGS4, carbachol calcium flux Fluo4; hits give low values. actives 0.92% (n = 310,000). AID 463111. B-score at 10 µM;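 active = B-score of the integrated calcium signal more than 4 SD below the library mean, with starting fluorescence not abnormally high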;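 note: negative B-score means reduced calcium response which marks RGS4 activation or potentiation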
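System – HEK293 FlpIn-TREx cells, stable M3R, doxycycline-inducible RGS4 · Reagent – ECmax carbachol challenge · Times – compound preincubation 20 min at room temperature before agonist · Technique – Fluo4 fluorescence kinetic imaging of calcium · Measure – B score of integrated Fluo4 ratio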
MrgX1 agonist: human MrgX1 receptor agonism, primary screen. Q96LB2. AID 588627. actives 0.44% (n = 310,000). B-score at 10 µM. MrgX1-HEK293 cells, Fluo-4 calcium fluorescence, agonist mode; hits give high values;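 active = calcium response B-score plate-corrected fluorescence ratio at least 3 library SD, with starting fluorescence B-score inside 5 SD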
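System: HEK293 cells stably expressing human MrgX1 receptor; Dosing: test compound in the initial addition of three; Schedule: overnight plating, then 30 min 37 °C plus 30 min room-temperature dye loading; Detection: kinetic calcium dye fluorescence, Fluo-4 NW; Controls: per-plate positive and negative controls for Z′ factor.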
RGS4 block: human RGS4 inhibition; P49798; HEK293 M3R/RGS4 inducible, Fluo-4 calcium flux; hits give high values; triggered by carbachol at its EC20; B-score at 10 µM; actives 0.45% (n = 310,000); AID 463165;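 active = B-score, a plate-corrected calcium signal, over three deviations above library mean, with baseline fluorescence within five deviations of library mean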;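 note: RGS4 expression induced by doxycycline in cells with stable M3 receptor; B-score is computed from the integrated fluorescence ratio over baseline after carbachol; higher B-score means a larger calcium signal and so more RGS4 inhibition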
Target sequence (P49798 whole entry, looked up): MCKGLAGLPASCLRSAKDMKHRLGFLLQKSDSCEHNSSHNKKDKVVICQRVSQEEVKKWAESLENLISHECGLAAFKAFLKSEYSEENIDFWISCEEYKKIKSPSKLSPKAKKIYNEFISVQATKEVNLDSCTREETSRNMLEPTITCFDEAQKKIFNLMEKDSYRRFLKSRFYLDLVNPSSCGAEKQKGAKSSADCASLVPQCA
MrgX1 ag confirm: reconfirmed activator of human MrgX1 receptor signaling; shares compounds with MrgX1 agonist; MrgX1-HEK293, Fluo-4 calcium fluorescence, FDSS; activation, % at 10 µM; actives 78% (n = 600); AID 602412;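 active = calcium signal rise, corrected for plate position, at least 3 library SD high, with starting brightness within 5 such deviations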
HEK293 Ca flux: MrgX1 antagonist counter-screen hit in parental HEK293 cells; actives 2% (n = 4,000); shares compounds with MrgX1 antagonist; Fluo-4 calcium fluorescence, FDSS; AID 624111; fluorescence ratio F(max-min)/F0 at 10 µM;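 active = duplicate-averaged calcium fluorescence ratio at least three times the standard deviation of buffer wells, a nonspecific response in parental cells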
HEK293 Ca counter: MrgX1 allosteric activator counter-screen hit in parental HEK293 cells. actives 0.4% (n = 4,000). parental HEK293 calcium flux, Fluo-4 fluorescence ratio; hits give high values. AID 624114. shares compounds with MrgX1 antagonist. fluorescence ratio F(max-min)/F0 at 10 µM;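 active = calcium fluorescence ratio, averaged over duplicates, at least 3 SD of the buffer-well ratio, meaning a nonspecific response in receptor-free cells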;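 note: untransfected parental HEK293 lacking MrgX1 used as counterscreen for MrgX1 allosteric activators; fluorescence change taken during the second addition on a kinetic imager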
HEK293 Ca cntr2: counter-screen for MrgX1 activators: effect in parental HEK293 cells | fluorescence ratio F(max-min)/F0 at 10 µM | actives 8.7% (n = 4,000) | shares compounds with MrgX1 antagonist | Fluo-4 calcium fluorescence (FDSS); hits give high values;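 active = calcium fluorescence ratio at least three times the spread of buffer wells, meaning a non-specific response in parental cells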
* marks the source's active call; other numbers are inactive results; i = inactive; nt = no result shown. Compounds with a hit are over-represented: about 3.5% of the library has one in this group of screens.

SMILES | MrgX1 antagonist | MrgX1 allo act | RGS4 pot | MrgX1 agonist | RGS4 block | MrgX1 ag confirm | HEK293 Ca flux | HEK293 Ca counter | HEK293 Ca cntr2
O=C(Nc1ccc2oc(-c3ccccc3Cl)nc2c1)c1ncn[nH]1 | i | i | i | 55* | i | i | i | i | i
COc1ccc(N=C(N)SCc2ccccn2)cc1 | i | i | i | 87* | i | 341%* | i | i | 92*
CCN1CCc2c(sc(NC(=O)c3ccc4ccccc4c3)c2C(N)=O)C1 | i | i | i | 44* | i | i | i | i | i
Cc1ccc(N2CC(C(=O)N3CCC(C(=O)NC(C)(C)C)CC3)CC2=O)cc1 (stereo not drawn) | i | i | i | i | i | nt | nt | nt | nt
COc1ccc(N2CCN(C(=O)Cn3nnc(-c4ccc(OC)c(OC)c4)n3)CC2)cc1 | i | i | i | i | i | nt | nt | nt | nt
Cc1cccc(N/C(N)=N/c2nc(C)cc(C)n2)c1 | i | i | i | 69* | i | 358%* | i | i | 76*
COC(=O)Cn1c(=O)c2c(n(Cc3ccccc3)c1=O)N/C(=C/c1ccc(Br)cc1)C2=O | i | i | i | 45* | i | 383%* | i | i | 72*
Nc1nc(F)cc(NCc2ccccc2)n1 | i | i | i | i | i | nt | nt | nt | nt
CCOc1ccc(CCNC(=O)c2cc3c(s2)CS(=O)(=O)C3)cc1OCC | i | i | i | i | i | nt | nt | nt | nt
COC(=O)C(CC(=O)c1ccc(Br)cc1)n1nc(C)cc1C (stereo not drawn) | i | i | i | i | i | nt | nt | nt | nt
Oc1ccccc1-c1nnc2n1CCCCC2 | i | i | i | 27* | i | i | i | i | i
CCc1cccc(C)c1NC(=S)N1CCCCC1c1cccnc1 (stereo not drawn) | i | i | i | 28* | i | 100%* | i | i | 48*
Nc1nc2ccc(S(=O)(=O)N3CCCCC3)cc2s1 | i | i | i | 43* | i | 256%* | i | i | 53*
Cc1cc(N/N=C/c2ccccc2)nc(NCc2ccccc2)n1 | i | i | i | i | i | nt | nt | nt | nt
COc1cccc(-c2cccc(NC(=O)C3CCN(Cc4ccon4)CC3)c2)c1 | i | i | i | i | i | nt | nt | nt | nt
O=C(CCl)Nc1cccc(S(=O)(=O)N2CCCCCC2)c1 | i | i | i | 42* | i | 165%* | i | i | i
CN(c1cccc(NC(=O)CN(c2ccc(Cl)c(Cl)c2)S(=O)(=O)c2ccccc2)c1)S(C)(=O)=O | i | i | i | i | i | nt | nt | nt | nt
Cc1ccc(N)c(C(O)(C(F)(F)F)C(F)(F)F)c1 | i | i | i | i | i | nt | nt | nt | nt
CCOC(=O)c1nc(S(C)(=O)=O)ncc1N1CCOCC1 | i | i | i | i | i | nt | nt | nt | nt
COc1ccc(NC(=O)c2sc3nc(C)nc(N4CCN(c5ccccn5)CC4)c3c2C)cc1Cl | i | i | i | i | i | nt | nt | nt | nt
COc1cc(/C=C2\SC(=Nc3ccccc3)NC2=O)cc(Cl)c1O | i | i | i | 84* | i | i | 0.39* | i | 139*
COc1ccccc1NC(=S)N(Cc1ccccc1)Cc1cccnc1 | i | i | i | i | i | nt | nt | nt | nt
O=c1c2cc(Br)ccc2nc(-c2cccc(C(F)(F)F)c2)n1O | i | i | i | 119* | i | 620%* | i | i | 144*
CCOC(=O)CC(=O)CSc1nc(-c2cccnc2)ccc1C#N | i | i | i | 37* | i | 275%* | i | i | 66*

Screening data deposited in PubChem by Johns Hopkins Ion Channel Center.
